Here are results for 39 compounds from the M2OR odorant receptor database.

One assay concerns the target T1, UniProt Q8VG53.
T1 sequence (whole entry): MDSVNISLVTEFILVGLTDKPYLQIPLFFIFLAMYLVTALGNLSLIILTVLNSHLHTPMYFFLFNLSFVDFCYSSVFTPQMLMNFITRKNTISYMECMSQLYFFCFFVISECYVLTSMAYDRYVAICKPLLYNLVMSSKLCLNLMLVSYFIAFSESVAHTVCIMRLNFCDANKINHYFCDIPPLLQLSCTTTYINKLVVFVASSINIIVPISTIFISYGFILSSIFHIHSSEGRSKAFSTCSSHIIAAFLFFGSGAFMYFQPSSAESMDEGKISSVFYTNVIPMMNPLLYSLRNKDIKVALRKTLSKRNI
The note with it: stereoisomer not certain. The method in brief: (§1)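 Values were gathered from published papers (main text and supplementary material), with extra details requested from the original authors when needed, and checked for typos and inconsistencies. Each receptor–molecule pair is called responsive (active) if the original authors judged the measured signal statistically different from baseline, and non-responsive (inactive) otherwise. Assay methods varied by source, often transient mammalian cell-line luciferase assays. Recorded details include cell line, G-protein, co-transfected protein and tags.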
As for `CCCO`, the “odorant receptor agonist call” value is “inactive”.

On to `CCCCCCCCC=CC=O`, for which the “odorant receptor agonist call” value is “inactive”.

For `CCC(C)O` (stereo not drawn), the “odorant receptor agonist call” value is “inactive”.

For `CCCCCCCOC(=O)C(C)C`, the “odorant receptor agonist call” value was “inactive”.

As for `C=CC(=O)CCCCC`, the “odorant receptor agonist call” value is “inactive”.

On to `C=CC(=C)CCC=C(C)C`, for which the “odorant receptor agonist call” value was “inactive”.

In the case of `OCCCCCCCCCO`, the “odorant receptor agonist call” value was “inactive”.

On to `COc1nccnc1C`, for which the “odorant receptor agonist call” value was “inactive”.

As for `CCCCCCC(C)O` (stereo not drawn), the “odorant receptor agonist call” value is “inactive”.

`CCCCCCCCOC=O`: the “odorant receptor agonist call” value is “inactive”.

For `CC(=O)C1(C)CC2=C(CCCC2(C)C)CC1C` (stereo not drawn), the “odorant receptor agonist call” value was “inactive”.

Regarding `O=C(OCc1ccccc1)c1ccccc1O`, the “odorant receptor agonist call” value is “inactive”.

As to `CCc1ccc(O)cc1`, the “odorant receptor agonist call” value is “inactive”.

Regarding `CCC(C)c1nccnc1OC` (stereo not drawn), the “odorant receptor agonist call” value is “inactive”.

`COc1cnccn1`: the “odorant receptor agonist call” value is “inactive”.

In the case of `CC=Cc1ccc(OC)cc1`, the “odorant receptor agonist call” value was “inactive”.

`CCCC=O`: the “odorant receptor agonist call” value is “inactive”.

Take `C=C(C)C1CCC(C)C(O)C1` (stereo not drawn): the “odorant receptor agonist call” value is “inactive”.

In the case of `CCc1ncc(C)nc1CC`, the “odorant receptor agonist call” value is “inactive”.

On to `Cc1c(C)c(C)c(C=O)c(C)c1C`, for which the “odorant receptor agonist call” value is “inactive”.

In the case of `CC(C)CCN`, the “odorant receptor agonist call” value is “inactive”.

For the compound `OCC=Cc1ccccc1`, the “odorant receptor agonist call” value was “inactive”.

With `CC1CCC(C(C)C)C(=O)C1` (stereo not drawn), the “odorant receptor agonist call” value is “inactive”.

For `CCCCCC(C=O)=Cc1ccccc1`, the “odorant receptor agonist call” value is “inactive”.

Take `COc1nccnc1C(C)C`: the “odorant receptor agonist call” value is “inactive”.

Take `CCSCC`: the “odorant receptor agonist call” value is “inactive”.

Regarding `CCc1occc(=O)c1O`, the “odorant receptor agonist call” value is “inactive”.

Turning to `CC(C)=CCCC(C)=CCOC(=O)C(C)C`, the “odorant receptor agonist call” value is “inactive”.

As to `CC(C)CS`, the “odorant receptor agonist call” value is “inactive”.

On to `CCc1ccccc1O`, for which the “odorant receptor agonist call” value was “inactive”.

For `C=CC(C)=CCC=C(C)CCC=C(C)C`, the “odorant receptor agonist call” value is “inactive”.

Take `CC(=O)C=CC1=C(C)CCCC1(C)C`: the “odorant receptor agonist call” value is “inactive”.

On to `CC1(C)CC(=O)CC(=O)C1`, for which the “odorant receptor agonist call” value was “inactive”.

For `O=C(O)C1CCC1`, the “odorant receptor agonist call” value was “inactive”.

For `C=C(C)C1CC=C(C)CC1` (stereo not drawn), the “odorant receptor agonist call” value was “inactive”.

On to `CCCCCCC(=O)OCCCC`, for which the “odorant receptor agonist call” value was “inactive”.

With `Cc1ccccc1OC(=O)C(C)C`, the “odorant receptor agonist call” value is “inactive”.

For the compound `CC(CC=O)CCCC(C)(C)O` (stereo not drawn), the “odorant receptor agonist call” value was “inactive”.

Regarding `CCOC(=O)C(C)CC` (stereo not drawn), the “odorant receptor agonist call” value is “inactive”.

The target of a further assay is T2, UniProt Q8VG64.
T2 sequence (whole entry): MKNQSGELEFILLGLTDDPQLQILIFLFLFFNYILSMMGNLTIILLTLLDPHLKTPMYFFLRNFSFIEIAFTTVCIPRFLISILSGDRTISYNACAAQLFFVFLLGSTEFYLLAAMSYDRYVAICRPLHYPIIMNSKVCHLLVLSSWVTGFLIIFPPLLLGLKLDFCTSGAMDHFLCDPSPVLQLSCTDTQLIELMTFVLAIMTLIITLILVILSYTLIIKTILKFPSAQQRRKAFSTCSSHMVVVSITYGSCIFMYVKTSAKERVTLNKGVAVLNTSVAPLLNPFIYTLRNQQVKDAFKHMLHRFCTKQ
The following applies: stereoisomer not certain. Summed up:
as §1
As for `CCCO`, the “odorant receptor agonist call” value is “inactive”.

Consider `CCCCCCCCC=CC=O`, for which the “odorant receptor agonist call” value was “inactive”.

For `CCC(C)O` (stereo not drawn), the “odorant receptor agonist call” value is “inactive”.

In the case of `CCCCCCCOC(=O)C(C)C`, the “odorant receptor agonist call” value is “inactive”.

As to `C=CC(=O)CCCCC`, the “odorant receptor agonist call” value was “inactive”.

`C=CC(=C)CCC=C(C)C`: the “odorant receptor agonist call” value is “inactive”.

With `OCCCCCCCCCO`, the “odorant receptor agonist call” value is “active”.

Regarding `COc1nccnc1C`, the “odorant receptor agonist call” value was “inactive”.

With `CCCCCCC(C)O` (stereo not drawn), the “odorant receptor agonist call” value is “inactive”.

For `CCCCCCCCOC=O`, the “odorant receptor agonist call” value is “inactive”.

On to `CC(=O)C1(C)CC2=C(CCCC2(C)C)CC1C` (stereo not drawn), for which the “odorant receptor agonist call” value is “inactive”.

Regarding `O=C(OCc1ccccc1)c1ccccc1O`, the “odorant receptor agonist call” value is “inactive”.

Consider `CCc1ccc(O)cc1`, for which the “odorant receptor agonist call” value is “inactive”.

On to `CCC(C)c1nccnc1OC` (stereo not drawn), for which the “odorant receptor agonist call” value was “inactive”.

For `COc1cnccn1`, the “odorant receptor agonist call” value was “inactive”.

Turning to `CC=Cc1ccc(OC)cc1`, the “odorant receptor agonist call” value is “inactive”.

Take `CCCC=O`: the “odorant receptor agonist call” value is “inactive”.

For `C=C(C)C1CCC(C)C(O)C1` (stereo not drawn), the “odorant receptor agonist call” value was “inactive”.

In the case of `CCc1ncc(C)nc1CC`, the “odorant receptor agonist call” value was “inactive”.

With `Cc1c(C)c(C)c(C=O)c(C)c1C`, the “odorant receptor agonist call” value was “inactive”.

On to `CC(C)CCN`, for which the “odorant receptor agonist call” value is “inactive”.

In the case of `OCC=Cc1ccccc1`, the “odorant receptor agonist call” value is “inactive”.

`CC1CCC(C(C)C)C(=O)C1` (stereo not drawn): the “odorant receptor agonist call” value is “inactive”.

Consider `CCCCCC(C=O)=Cc1ccccc1`, for which the “odorant receptor agonist call” value is “inactive”.

For the compound `COc1nccnc1C(C)C`, the “odorant receptor agonist call” value is “inactive”.

As for `CCSCC`, the “odorant receptor agonist call” value was “inactive”.

Regarding `CCc1occc(=O)c1O`, the “odorant receptor agonist call” value is “inactive”.

Take `CC(C)=CCCC(C)=CCOC(=O)C(C)C`: the “odorant receptor agonist call” value is “inactive”.

Consider `CC(C)CS`, for which the “odorant receptor agonist call” value is “inactive”.

Take `CCc1ccccc1O`: the “odorant receptor agonist call” value was “inactive”.

Turning to `C=CC(C)=CCC=C(C)CCC=C(C)C`, the “odorant receptor agonist call” value is “inactive”.

On to `CC(=O)C=CC1=C(C)CCCC1(C)C`, for which the “odorant receptor agonist call” value was “inactive”.

As to `CC1(C)CC(=O)CC(=O)C1`, the “odorant receptor agonist call” value was “inactive”.

As to `O=C(O)C1CCC1`, the “odorant receptor agonist call” value was “inactive”.

On to `C=C(C)C1CC=C(C)CC1` (stereo not drawn), for which the “odorant receptor agonist call” value is “inactive”.

Regarding `CCCCCCC(=O)OCCCC`, the “odorant receptor agonist call” value is “inactive”.

As for `Cc1ccccc1OC(=O)C(C)C`, the “odorant receptor agonist call” value is “inactive”.

`CC(CC=O)CCCC(C)(C)O` (stereo not drawn): the “odorant receptor agonist call” value is “inactive”.

Consider `CCOC(=O)C(C)CC` (stereo not drawn), for which the “odorant receptor agonist call” value was “inactive”.
